Data as given in ChEMBL document CHEMBL1129379, “Heterocyclic ureas: inhibitors of acyl-CoA:cholesterol O-acyltransferase as hypocholesterolemic agents” (J Med Chem, 1996).

Experiments:
O-acyltransferase = O-acyltransferase (Oryctolagus cuniculus, UniProt G1SFD9); assay: Acyl coenzyme A:cholesterol acyltransferase 1 inhibition in vitro measured in rabbit intestinal microsomes; parameters: species or system Intestine
[1] = target: T1, Sterol O-acyltransferase 1 (Rattus norvegicus) (UniProt O70536); assay: Percent change in plasma total cholesterol in an acute cholesterol-fed rat model of hypercholesterolemia, dose at 30 mg/kg; type: functional, organism-based; parameters: dose 30 mg/kg
T1 sequence (whole entry): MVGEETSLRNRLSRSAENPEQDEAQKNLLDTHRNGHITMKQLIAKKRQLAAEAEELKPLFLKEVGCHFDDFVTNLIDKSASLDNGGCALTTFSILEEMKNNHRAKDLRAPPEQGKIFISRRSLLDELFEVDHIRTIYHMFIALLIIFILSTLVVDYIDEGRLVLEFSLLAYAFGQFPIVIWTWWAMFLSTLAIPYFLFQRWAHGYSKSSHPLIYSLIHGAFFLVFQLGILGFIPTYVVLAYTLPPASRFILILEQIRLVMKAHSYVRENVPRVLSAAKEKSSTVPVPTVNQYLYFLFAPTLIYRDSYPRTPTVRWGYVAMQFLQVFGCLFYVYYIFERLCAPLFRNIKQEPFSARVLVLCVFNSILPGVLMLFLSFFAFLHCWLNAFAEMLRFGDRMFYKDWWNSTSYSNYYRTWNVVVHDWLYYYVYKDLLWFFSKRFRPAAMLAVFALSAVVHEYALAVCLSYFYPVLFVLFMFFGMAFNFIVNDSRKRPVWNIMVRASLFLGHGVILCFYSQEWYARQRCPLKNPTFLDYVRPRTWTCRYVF

[2] = target: T1, Sterol O-acyltransferase 1 (Rattus norvegicus); assay: Percent change in plasma total cholesterol in an acute cholesterol-fed rat model of hypercholesterolemia, dose at 3 mg/kg; type: functional, organism-based; parameters: dose 3 mg/kg
Rattus norvegicus [3] = assay: Percent change in HDL-C,dose at 30 mg/kg; type: functional
Summary of the method: (§1)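 Chronic rat model of pre-established hypercholesterolemia: 1 week on high-cholesterol diet, then compound dosed orally once daily for 1 week. Plasma total cholesterol, HDL-C and non-HDL-C expressed as percent change versus control; p < 0.05 flagged.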

Rattus norvegicus [4] = assay: Percent change in plasma TC in the chronic C-fed rat model of pre-established hypercholesterolemia. dose at 30 mg/kg; type: functional; summary of the method: as §1
Rattus norvegicus [5] = assay: Percent change in non-HDL-C, dose at 30 mg/kg; type: functional; summary of the method: as §1
Rattus norvegicus [6] = assay: Percent change in HDL-Cdose at 30 mg/kg; type: functional; summary of the method: as §1
Rattus norvegicus [7] = assay: Percent change in non-HDL-C Dose at 30 mg/kg; type: functional; summary of the method: as §1
Rattus norvegicus [8] = assay: Percent change in HDL-CDose at 30 mg/kg; type: functional; summary of the method: as §1
[9] = target: T1, Sterol O-acyltransferase 1 (Rattus norvegicus); assay: Percent change in plasma TC in the chronic C-fed rat model of pre-established hypercholesterolemia. Dose at 30 mg/kg; type: functional, organism-based; parameters: dose 30 mg/kg; summary of the method: as §1

With `CCCCCCCCCCc1sc(NC(=O)Nc2c(C(C)C)cccc2C(C)C)nc1C` the IC50 (O-acyltransferase) was 120 nM and the Delta TC [1] was -33%.
Molecule `CCCCCCCCCCCCc1n[nH]c(NC(=O)Nc2c(C(C)C)cccc2C(C)C)n1` has an IC50 (O-acyltransferase) of 4200 nM and a Delta TC [1] of 12%.
`CCCCCCCCCCCN1NN=C(NC(=O)Nc2c(C(C)C)cccc2C(C)C)N1` was tested, and the IC50 (O-acyltransferase) was 9 nM, the Delta TC [2] was -63% and the Delta TC [1] was -70%.
With `CC(C)c1cccc(C(C)C)c1NC(=O)Nc1nn[nH]n1` the Delta TC [1] was -19%.
`CCCCCCCCCCCCCS(=O)(=O)c1n[nH]c(NC(=O)Nc2c(C(C)C)cccc2C(C)C)n1` showed an IC50 (O-acyltransferase) of 4700 nM and a Delta TC [1] of -11%.
`COC(=O)CCCCCCCCCCN1NN=C(NC(=O)Nc2c(C(C)C)cccc2C(C)C)N1` was tested, and the IC50 (O-acyltransferase) was 4700 nM and the Delta TC [1] was -23%.
In the case of `CCCCCCCCCCCCCc1cc(NC(=O)Nc2c(C(C)C)cccc2C(C)C)no1`, the IC50 (O-acyltransferase) is reported as 14 nM, the Delta TC [2] is reported as -59% and the Delta TC [1] is reported as -62%. For the same molecule, the “Delta HDL-C” value (Rattus norvegicus [3]) was 33%, the “Delta TC” value (Rattus norvegicus [4]) was -40% and the Non-HDL-C (Rattus norvegicus [5]) was -45%.
In the case of `CCCCCCCCCCCCn1cnc(NC(=O)Nc2c(C(C)C)cccc2C(C)C)c1`, the IC50 (O-acyltransferase) is reported as 35 nM.
`CCCCCCCCCCCCn1cnnc1NC(=O)Nc1c(C(C)C)cccc1C(C)C` gave a Delta TC [1] of -28%.
`CCCCCCCCCCCc1nnc(NC(=O)Nc2c(C(C)C)cccc2C(C)C)s1` was tested, and the IC50 (O-acyltransferase) was 39 nM and the Delta TC [1] was -61%.
Molecule `CCCCCCCCCCCCC[S+]([O-])c1n[nH]c(NC(=O)Nc2c(C(C)C)cccc2C(C)C)n1` (centres undefined) has an IC50 (O-acyltransferase) of 1700 nM and a Delta TC [1] of -6%.
For `CC(C)c1cccc(C(C)C)c1NC(=O)Nc1nnn(CCCCCCCCCCCO)n1`, the IC50 (O-acyltransferase) was 32 nM and the Delta TC [1] was -28%.
`CCCCCCCCCCc1cc(NC(=O)Nc2c(C(C)C)cccc2C(C)C)on1` was tested, and the IC50 (O-acyltransferase) was 29 nM, the Delta TC [2] was -61% and the “Delta HDL-C” value (Rattus norvegicus [6]) was -6%. For the same molecule, the Delta TC [1] was -69%, the “Delta TC” value (Rattus norvegicus [4]) was -13% and the Non-HDL-C (Rattus norvegicus [7]) was -14%.
Work on `CCCCCCCCCCCCN1NN=C(CNC(=O)Nc2c(OC)cc(OC)cc2OC)N1` yielded an IC50 (O-acyltransferase) of 150 nM and a Delta TC [1] of -40%.
In the case of `CCCCCCCCCCCCCc1cc(NC(=O)Nc2c(C(C)C)cccc2C(C)C)on1`, the IC50 (O-acyltransferase) is reported as 13 nM, the Delta TC [2] is reported as -51% and the Delta TC [1] is reported as -62%. The Non-HDL-C (Rattus norvegicus [7]) was -65%, the “Delta HDL-C” value (Rattus norvegicus [8]) was 111% and the Delta TC [9] was -53%.
In the case of `CCCCCCCCCCCCCc1nnc(NC(=O)Nc2c(C(C)C)cccc2C(C)C)s1`, the IC50 (O-acyltransferase) is reported as 36 nM and the Delta TC [1] is reported as -46%.
Work on `CCCCCCCCCCn1nnnc1NC(=O)Nc1c(C(C)C)cccc1C(C)C` yielded a Delta TC [2] of -22% and a Delta TC [1] of -65%.
Work on `CCCCCCCCCCCCCCCCN1NN=C(NC(=O)Nc2c(C(C)C)cccc2C(C)C)N1` yielded an IC50 (O-acyltransferase) of 57 nM, a Delta TC [2] of -43% and a Delta TC [1] of -67%.
Work on `CCCCCCCCCCCCN1NN=C(NC(=O)Nc2c(OC)cc(OC)cc2OC)N1` yielded an IC50 (O-acyltransferase) of 66 nM, a Delta TC [2] of -69% and a Delta TC [1] of -75%.
`CCCCCCCCCCCCc1coc(NC(=O)Nc2c(C(C)C)cccc2C(C)C)n1` showed an IC50 (O-acyltransferase) of 63 nM and a Delta TC [1] of -55%.
Work on `CCCCCCCCCCCc1csc(NC(=O)Nc2c(C(C)C)cccc2C(C)C)n1` yielded an IC50 (O-acyltransferase) of 150 nM and a Delta TC [1] of -29%.
